Experimental findings from ChEMBL document CHEMBL4393708, “Pyridinylimidazoles as dual glycogen synthase kinase 3β/p38α mitogen-activated protein kinase inhibitors” (Eur J Med Chem, 2019) are described below.

Assay [1] deals with Tyrosine-protein kinase JAK3 (Homo sapiens) (UniProt P52333). Kind of assay: Inhibition of human recombinant JAK3 at 1 uM using Ulight-CAGAGAIETDKEYYTVKD as substrate measured after 60 mins in presence of ATP by LANCE assay relative to control. In a few lines: (§1)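 Kinase panel run by an outside provider (Eurofins Cerep) in a LANCE assay, single test concentration of 1 µM, results as percent inhibition.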
Chain of Tyrosine-protein kinase JAK3 (Homo sapiens) (P52333 whole entry): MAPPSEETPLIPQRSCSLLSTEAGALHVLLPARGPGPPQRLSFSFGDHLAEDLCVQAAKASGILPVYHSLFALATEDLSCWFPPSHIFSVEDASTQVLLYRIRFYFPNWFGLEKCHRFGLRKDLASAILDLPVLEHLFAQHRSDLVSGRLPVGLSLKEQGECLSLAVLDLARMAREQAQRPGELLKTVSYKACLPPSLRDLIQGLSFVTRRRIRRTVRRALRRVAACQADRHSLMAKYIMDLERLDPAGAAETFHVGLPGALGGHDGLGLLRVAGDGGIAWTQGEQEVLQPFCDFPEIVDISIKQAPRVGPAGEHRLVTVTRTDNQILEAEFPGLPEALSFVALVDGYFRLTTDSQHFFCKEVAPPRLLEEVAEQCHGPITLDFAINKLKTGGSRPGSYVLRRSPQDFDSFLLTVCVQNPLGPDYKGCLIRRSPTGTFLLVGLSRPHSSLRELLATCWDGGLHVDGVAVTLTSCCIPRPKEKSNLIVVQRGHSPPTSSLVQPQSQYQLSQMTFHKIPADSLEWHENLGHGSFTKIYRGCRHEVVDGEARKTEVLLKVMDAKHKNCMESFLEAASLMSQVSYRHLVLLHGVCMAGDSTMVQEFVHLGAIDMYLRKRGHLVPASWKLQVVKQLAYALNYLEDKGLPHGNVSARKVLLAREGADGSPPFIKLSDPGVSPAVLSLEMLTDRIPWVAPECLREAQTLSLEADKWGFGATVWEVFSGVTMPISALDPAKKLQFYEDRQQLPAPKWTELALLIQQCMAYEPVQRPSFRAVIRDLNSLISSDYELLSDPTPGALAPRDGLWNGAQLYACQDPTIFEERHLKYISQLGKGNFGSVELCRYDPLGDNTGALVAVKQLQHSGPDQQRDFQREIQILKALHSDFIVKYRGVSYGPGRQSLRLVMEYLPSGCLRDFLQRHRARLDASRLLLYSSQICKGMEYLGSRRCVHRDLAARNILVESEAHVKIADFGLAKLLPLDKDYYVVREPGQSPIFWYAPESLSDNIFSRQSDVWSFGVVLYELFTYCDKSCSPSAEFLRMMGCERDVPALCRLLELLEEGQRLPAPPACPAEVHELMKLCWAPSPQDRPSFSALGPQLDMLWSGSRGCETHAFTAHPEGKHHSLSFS
For orientation: Time-resolved FRET reads energy transfer from a long-lived donor to a nearby acceptor.

The target in assay [2] is Glycogen synthase kinase-3 beta (Homo sapiens, UniProt P49841). The assay can be described thus: Inhibition of human recombinant GSK3beta at 1 uM using Ulight-CFFKNIVTPRTPPPSQGK-amide as substrate measured after 90 mins in presence of ATP by LANCE assay relative to control. A digest of the protocol:
as §1

Assay [3] deals with MAP kinase-interacting serine/threonine-protein kinase 2 (Homo sapiens) (UniProt Q9HBH9). The assay can be described thus: Inhibition of human recombinant MNK2 at 1 uM using CREBtide as substrate measured after 90 mins in presence of ATP by LANCE assay relative to control. In a few lines:
as §1

Chain of MAP kinase-interacting serine/threonine-protein kinase 2 (Homo sapiens) (Q9HBH9 whole entry, looked up): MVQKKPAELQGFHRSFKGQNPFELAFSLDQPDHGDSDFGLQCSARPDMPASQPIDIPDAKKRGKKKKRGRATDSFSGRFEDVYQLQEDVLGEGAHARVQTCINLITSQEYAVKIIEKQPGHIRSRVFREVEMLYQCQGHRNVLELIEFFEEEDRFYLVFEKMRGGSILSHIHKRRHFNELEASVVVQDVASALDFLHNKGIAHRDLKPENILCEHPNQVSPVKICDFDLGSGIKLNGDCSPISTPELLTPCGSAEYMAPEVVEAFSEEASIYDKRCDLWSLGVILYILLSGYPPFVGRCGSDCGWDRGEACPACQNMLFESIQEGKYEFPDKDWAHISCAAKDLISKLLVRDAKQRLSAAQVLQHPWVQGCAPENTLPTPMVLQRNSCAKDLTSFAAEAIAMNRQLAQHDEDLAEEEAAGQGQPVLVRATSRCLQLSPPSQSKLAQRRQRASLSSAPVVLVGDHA
Chain of Glycogen synthase kinase-3 beta (P49841 whole entry, looked up): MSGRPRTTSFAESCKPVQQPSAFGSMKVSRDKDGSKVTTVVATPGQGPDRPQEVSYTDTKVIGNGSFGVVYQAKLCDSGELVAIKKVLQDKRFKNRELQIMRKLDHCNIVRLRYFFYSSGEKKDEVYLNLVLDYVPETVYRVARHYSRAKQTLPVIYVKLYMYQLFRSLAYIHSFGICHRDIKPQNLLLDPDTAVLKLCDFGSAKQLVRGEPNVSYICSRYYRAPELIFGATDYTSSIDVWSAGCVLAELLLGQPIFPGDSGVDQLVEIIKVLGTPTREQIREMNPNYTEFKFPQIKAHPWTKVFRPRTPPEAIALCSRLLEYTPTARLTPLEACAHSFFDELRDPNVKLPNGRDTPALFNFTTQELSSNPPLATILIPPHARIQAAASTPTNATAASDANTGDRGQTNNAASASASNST

Usually inhibition stands for the share of the control response that was lost under treatment. Turning to `CCc1nc(-c2ccc(F)cc2)c(-c2ccnc(NC(=O)C3CC3)c2)[nH]1`, the values for the inhibition in assay [1], in assay [2] and in assay [3] were 24.8%, 97% and 1.16%, respectively.
